Reference: ChEMBL document CHEMBL2146380, “Uncoupling and antioxidant effects of ursolic acid in isolated rat heart mitochondria” (J Nat Prod, 2011)
≈ marks a conversion by molar mass, not a printed value. Calls of active or inactive are those of the source. The rule behind the calls is not given here.

How the values were obtained:
Assay type in all cases: functional
Rattus norvegicus [1] = organism: Rattus norvegicus; assay: Effect on basal respiration rate in Wistar rat heart mitochondrial respiratory chain using pyruvate and malate as substrate at 0.4 to 1.2 ng/mL; details: Mitochondria
In short: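 Clark-type electrode oxygen uptake at 37 C, pH 7.1 imidazole/taurine/MES medium with 3 mM KH2PO4, 0.1 μM free Ca2+. Substrates 6 mM pyruvate + 6 mM malate; compound at 0.4, 0.8, 1.2 ng/mL; State 2 (V0) rate registered, nmol O/min/mg protein.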

[2] = (§1) Effect on mitochondrial respiratory chain in Wistar rat heart mitochondria assessed as increase in state 2 respiratory rate using pyruvate and malate as substrate
In short: (§2)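 Isolated male Wistar rat heart mitochondria at 0.5 mg protein/mL. O2 uptake was recorded by Clark electrode at 37 C in pH 7.1 imidazole/taurine/MES medium (3 mM KH2PO4, 0.1 μM free Ca2+). Substrates were 6 mM pyruvate + 6 mM malate, 12 mM succinate + 2 mM amytal, or 9 μM palmitoyl-L-carnitine + 0.24 mM malate. Sequence: State 2 (V0), then 1 mM ADP (State 3), then 32 μM cytochrome c. RCI = VADP/V0. Rates in nmol O/min/mg; n = 3–4.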

Rattus norvegicus [3] = organism: Rattus norvegicus; assay: as §1; in short: as §2
Rattus norvegicus [4] = organism: Rattus norvegicus; assay: Effect on mitochondrial respiratory chain in Wistar rat heart mitochondria assessed as state 2 respiratory rate per mg protein using succinate and amytal sodium as substrate at 1.6 ng/mL; in short: as §2
Rattus norvegicus [5] = organism: Rattus norvegicus; assay: Effect on mitochondrial respiratory chain in Wistar rat heart mitochondria assessed as state 2 respiratory rate per mg protein using succinate and amytal sodium as substrate at 5 ng/mL; in short: as §2
Rattus norvegicus [6] = organism: Rattus norvegicus; assay: Effect on mitochondrial respiratory chain in Wistar rat heart mitochondria assessed as state 2 respiratory rate using palmitoyl-L-carnitine and malate as substrate at 1.6 ng/mL; in short: as §2
Rattus norvegicus [7] = organism: Rattus norvegicus; assay: Effect on mitochondrial respiratory chain in Wistar rat heart mitochondria assessed as state 3 respiratory rate using pyruvate and malate as substrate at 5 ng/mL; in short: as §2
Rattus norvegicus [8] = organism: Rattus norvegicus; assay: Effect on mitochondrial respiratory chain in Wistar rat heart mitochondria assessed as state 3 respiratory rate using succinate and amytal sodium as substrate at 5 ng/mL; in short: as §2
Rattus norvegicus [9] = organism: Rattus norvegicus; assay: Effect on mitochondrial respiratory chain in Wistar rat heart mitochondria assessed as increase in state 2 respiration rate using pyruvate and malate as substrate at 50 to 200 ng/mL; in short: as §2
Rattus norvegicus [10] = organism: Rattus norvegicus; assay: Effect on mitochondrial respiratory chain in Wistar rat heart mitochondria assessed as increase in state 3 respiration rate using pyruvate and malate as substrate in presence ADP at 50 to 200 ng/mL; in short: as §2
Rattus norvegicus [11] = organism: Rattus norvegicus; assay: Effect on mitochondrial respiratory chain in Wistar rat heart mitochondria assessed as decrease in respiratory control index at 50 to 200 ng/mL; set-up: scale not given: the % may be the effect or the level left; in short: as §2
Rattus norvegicus [12] = organism: Rattus norvegicus; assay: Antioxidant activity in Wistar rat heart mitochondria assessed as reduction in H2O2 production at 5 ng/mL by Amplex red based fluorimetric analysis; set-up: scale not given: the % may be the effect or the level left
In short: (§3)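 Male Wistar rat heart mitochondria (0.25 mg/mL) incubated 7 min at 37 C in respiration medium with 6 mM each pyruvate and malate plus 16 ng/mL antimycin A. CCCP (1 μM) was the uncoupler reference. Then 5 μM Amplex Red and 2 U/mL horseradish peroxidase were added; fluorescence at ex 544/em 590 nm, calibrated with known H2O2; n = 3.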

Rattus norvegicus [13] = organism: Rattus norvegicus; assay: Antioxidant activity in Wistar rat heart mitochondria assessed as reduction in H2O2 production at 1.6 ng/mL by Amplex red based fluorimetric analysis; set-up: scale not given: the % may be the effect or the level left; in short: as §3
Rattus norvegicus [14] = organism: Rattus norvegicus; assay: Effect on mitochondrial respiratory chain in rat heart mitochondria assessed as stimulation of state 2 respiration rate 12.6 ng/mL
Rattus norvegicus [15] = organism: Rattus norvegicus; assay: Effect on mitochondrial respiratory chain in rat heart mitochondria assessed as stimulation of state 2 respiration rate 4.9 ng/mL
Rattus norvegicus [16] = organism: Rattus norvegicus; assay: Effect on mitochondrial respiratory chain in rat heart mitochondria assessed as stimulation of state 2 respiration rate 449 ng/mL
Rattus norvegicus [17] = organism: Rattus norvegicus; assay: Effect on mitochondrial respiratory chain in rat heart mitochondria assessed as stimulation of state 2 respiration rate 293 ng/mL
Rattus norvegicus [18] = organism: Rattus norvegicus; assay: Effect on mitochondrial respiratory chain in rat heart mitochondria assessed as stimulation of state 2 respiration rate 7 ng/mL
Rattus norvegicus [19] = organism: Rattus norvegicus; assay: Effect on mitochondrial respiratory chain in rat heart mitochondria assessed as stimulation of state 2 respiration rate 26 ng/mL
Rattus norvegicus [20] = organism: Rattus norvegicus; assay: Effect on mitochondrial respiratory chain in Wistar rat heart mitochondria assessed as increase in state 2 respiratory rate using palmitoyl-L-carnitine and malate as substrate at 5 ng/mL; in short: as §2
Rattus norvegicus [21] = organism: Rattus norvegicus; assay: Effect on mitochondrial respiratory chain in Wistar rat heart mitochondria assessed as increase in complex-1 dependent state 2 respiratory rate per mg protein using pyruvate and malate as substrate at 1.6 ng/mL; in short: as §2
Rattus norvegicus [22] = organism: Rattus norvegicus; assay: Effect on mitochondrial respiratory chain in Wistar rat heart mitochondria assessed as state 3 respiratory rate using palmitoyl-L-carnitine and malate as substrate at 5 ng/mL; in short: as §2
Rattus norvegicus [23] = organism: Rattus norvegicus; assay: Effect on mitochondrial respiratory chain in Wistar rat heart mitochondria assessed as increase in state 2 respiratory rate using palmitoyl-L-carnitine and malate as substrate at 1.6 ng/mL; in short: as §2
Rattus norvegicus [24] = organism: Rattus norvegicus; assay: Effect on mitochondrial respiratory chain in Wistar rat heart mitochondria assessed as increase in state 2 respiratory rate per mg protein using succinate and amytal sodium as substrate at 5 ng/mL; in short: as §2
Rattus norvegicus [25] = organism: Rattus norvegicus; assay: Effect on mitochondrial respiratory chain in Wistar rat heart mitochondria assessed as increase in state 2 respiratory rate per mg protein using succinate and amytal sodium as substrate at 1.6 ng/mL; in short: as §2
Rattus norvegicus [26] = organism: Rattus norvegicus; assay: Effect on mitochondrial respiratory chain in Wistar rat heart mitochondria assessed as increase in complex-1 dependent state 2 respiratory rate per mg protein using pyruvate and malate as substrate at 5 ng/mL; in short: as §2
Rattus norvegicus [27] = organism: Rattus norvegicus; assay: Effect on mitochondrial respiratory chain in Wistar rat heart mitochondria assessed as state 2 respiratory rate using palmitoyl-L-carnitine and malate as substrate at 5 ng/mL; in short: as §2
Rattus norvegicus [28] = organism: Rattus norvegicus; assay: Effect on mitochondrial respiratory chain in Wistar rat heart mitochondria assessed as respiratory rate per mg protein using pyruvate and malate as substrate (reference value: 52 +/- 7 nmol/min); in short: as §2
Rattus norvegicus [29] = organism: Rattus norvegicus; assay: Effect on mitochondrial respiratory chain in Wistar rat heart mitochondria assessed as respiratory rate per mg protein using pyruvate and malate as substrate in presence of ADP (reference value: 389+/-40 nmol/min); in short: as §2
Rattus norvegicus [30] = organism: Rattus norvegicus; assay: Effect on mitochondrial respiratory chain in Wistar rat heart mitochondria assessed as ratio of respiratory rate in presence of ADP and cytochrome C to respiratory rate in presence of ADP using pyruvate and malate as substrate (reference value: 1.6+/-0.2); in short: as §2
Rattus norvegicus [31] = organism: Rattus norvegicus; assay: Effect on mitochondrial respiratory chain in Wistar rat heart mitochondria assessed as respiratory control index using pyruvate and malate as substrate (reference value: 8.0+/-1.2); in short: as §2
Rattus norvegicus [32] = organism: Rattus norvegicus; assay: Effect on mitochondrial respiratory chain in Wistar rat heart mitochondria assessed as respiratory rate per mg protein using palmitoyl-L-carnitine and malate as substrate (reference value: 85+/-4 nmol/min); in short: as §2
Rattus norvegicus [33] = organism: Rattus norvegicus; assay: Effect on mitochondrial respiratory chain in Wistar rat heart mitochondria assessed as respiratory rate per mg protein using succinate and amytal sodium as substrate (reference value: 238+/-39 nmol/min); in short: as §2
Rattus norvegicus [34] = organism: Rattus norvegicus; assay: Effect on mitochondrial respiratory chain in Wistar rat heart mitochondria assessed as respiratory rate per mg protein using palmitoyl-L-carnitine and malate as substrate in presence of ADP (reference value: 436+/-54 nmol/min); in short: as §2
Rattus norvegicus [35] = organism: Rattus norvegicus; assay: Effect on mitochondrial respiratory chain in Wistar rat heart mitochondria assessed as respiratory rate per mg protein using succinate and amytal sodium as substrate in presence of ADP (reference value: 606+/-108 nmol/min); in short: as §2
Rattus norvegicus [36] = organism: Rattus norvegicus; assay: Effect on mitochondrial respiratory chain in Wistar rat heart mitochondria assessed as ratio of respiratory rate in presence of ADP and cytochrome c to respiratory rate in presence of ADP using succinate and amytal sodium as substrate (reference value: 1.8+/- 0.1); in short: as §2
Rattus norvegicus [37] = organism: Rattus norvegicus; assay: Effect on mitochondrial respiratory chain in Wistar rat heart mitochondria assessed as respiratory control index using succinate and amytal sodium as substrate (reference value: 2.5+/- 0.1); in short: as §2
Rattus norvegicus [38] = organism: Rattus norvegicus; assay: Effect on mitochondrial respiratory chain in Wistar rat heart mitochondria assessed as ratio of respiratory rate in presence of ADP and cytochrome c to respiratory rate in presence of ADP using palmitoyl-L-carnitine and malate as substrate (reference value: 1.3+/-0.1); in short: as §2
Rattus norvegicus [39] = organism: Rattus norvegicus; assay: Effect on mitochondrial respiratory chain in Wistar rat heart mitochondria assessed as respiratory control index using palmitoyl-L-carnitine and malate as substrate (reference value: 5.2+/-0.4); in short: as §2
Rattus norvegicus [40] = organism: Rattus norvegicus; assay: Effect on mitochondrial respiratory chain in Wistar rat heart mitochondria assessed as complex-1 dependent state 2 respiratory rate per mg protein using pyruvate and malate as substrate at 1.6 ng/mL; in short: as §2
Rattus norvegicus [41] = organism: Rattus norvegicus; assay: Effect on mitochondrial respiratory chain in Wistar rat heart mitochondria assessed as complex-1 dependent state 2 respiratory rate per mg protein using pyruvate and malate as substrate at 5 ng/mL; in short: as §2

For `C[C@H]1[C@H](C)CC[C@]2(C(=O)O)CC[C@]3(C)C(=CC[C@@H]4[C@@]5(C)CC[C@H](O)C(C)(C)[C@@H]5CC[C@]43C)[C@H]12` [URSOLIC ACID], the Activity (Rattus norvegicus [1]) was “inactive”, the EC50 [2] was 4.1 ng/mL (≈ 8.98 nM) and the Activity (Rattus norvegicus [3]) was “Dose-dependent effect”. It also gave an Activity (Rattus norvegicus [4]) of 279 nmol/min, an Activity (Rattus norvegicus [5]) of 299 nmol/min and an Activity (Rattus norvegicus [6]) of 90 nmol/min. The Activity (Rattus norvegicus [7]) was “inactive”, the Activity (Rattus norvegicus [8]) was “inactive” and the Activity (Rattus norvegicus [9]) was 40%. The Activity (Rattus norvegicus [10]) was “inactive”, the Activity (Rattus norvegicus [11]) was 45% and the Activity (Rattus norvegicus [12]) was 55.6%. The Activity (Rattus norvegicus [13]) was 49.5%, the Activity (Rattus norvegicus [14]) was 11% and the Activity (Rattus norvegicus [15]) was 11%. The Activity (Rattus norvegicus [16]) was 11%, the Activity (Rattus norvegicus [17]) was 11% and the Activity (Rattus norvegicus [18]) was 11%. For the same compound, the Activity (Rattus norvegicus [19]) was 70%, the Activity (Rattus norvegicus [20]) was 10% and the Activity (Rattus norvegicus [21]) was 15%. For the same compound, the Activity (Rattus norvegicus [22]) was “inactive”, the Activity (Rattus norvegicus [23]) was 10% and the Activity (Rattus norvegicus [24]) was 26%. The Activity (Rattus norvegicus [25]) was 17%, the Activity (Rattus norvegicus [26]) was 28% and the Activity (Rattus norvegicus [27]) was 92 nmol/min. The Activity (Rattus norvegicus [28]) was 61 nmol/min, the Activity (Rattus norvegicus [29]) was 374 nmol/min and the Ratio (Rattus norvegicus [30]) was 1.5. The Ratio (Rattus norvegicus [31]) was 4.8, the Activity (Rattus norvegicus [32]) was 82 nmol/min and the Activity (Rattus norvegicus [33]) was 238 nmol/min. The Activity (Rattus norvegicus [34]) was 403 nmol/min, the Activity (Rattus norvegicus [35]) was 599 nmol/min and the Ratio (Rattus norvegicus [36]) was 1.5. For the same compound, the Ratio (Rattus norvegicus [37]) was 2, the Ratio (Rattus norvegicus [38]) was 1.2 and the Ratio (Rattus norvegicus [39]) was 4.4. It also gave an Activity (Rattus norvegicus [40]) of 70 nmol/min and an Activity (Rattus norvegicus [41]) of 78 nmol/min.
